Measured values from ChEMBL document CHEMBL1157704, “Potent activity against K562 cells by polyamide-seco-CBI conjugates targeting histone H4 genes” (Bioorg Med Chem, 2010).

Tests used:
Type in all cases: functional
K562 [1] = assay: Effect on HIST1H1D gene expression in human K562 cells assessed as change in mRNA transcript expression at 10 nM after 48 hrs by DNA microarray analysis relative to control
Summary of the method: (§1)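 Transcripts were profiled on Affymetrix GeneChip Human Gene 1.0 ST arrays in K562 cells treated at 10 nM. Treated cells were collected at 6, 12, 24 and 48 h; untreated controls were collected at 48 h. Transcripts changed at least twofold versus control were scored.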

K562 [2] = assay: Induction of apoptosis in human K562 cells assessed as non-viable necrotic cells at 125 nM after 48 hrs by annexin-V FITC and propidium iodide staining-based FACS analysis
Summary of the method: (§2)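 K562 cells were exposed to conjugate in culture medium for 48 h, then stained with annexin V-FITC plus propidium iodide. Cell populations were quantified by flow cytometry.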

K562 [3] = assay: Effect on JUN gene expression in human K562 cells assessed as change in mRNA transcript expression at 10 nM after 48 hrs by DNA microarray analysis relative to control
Summary of the method: (§3)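 K562 CML cells (b3a2 Bcr-Abl) in standard ATCC-recommended culture, exposed once to 10 nM conjugate and harvested at 48 h. Untreated controls were also collected at 48 h. Transcripts were profiled on Human Gene 1.0 ST whole-genome oligonucleotide arrays, and each treated level was expressed relative to the untreated control, with a cutoff of at least twofold change.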

K562 [4] = assay: Effect on C3 gene expression in human K562 cells assessed as change in mRNA transcript expression at 10 nM after 48 hrs by DNA microarray analysis relative to control; summary of the method: as §1
K562 [5] = assay: Effect on TRY6/PRS gene expression in human K562 cells assessed as change in mRNA transcript expression at 10 nM after 48 hrs by DNA microarray analysis relative to control
Summary of the method: (§4)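 K562 CML cells (b3a2 Bcr-Abl) kept under standard culture conditions were exposed to 10 nM conjugate and harvested at 6, 12, 24 and 48 h. Untreated controls were harvested at 48 h. Whole-transcript oligonucleotide microarray profiling was done, and changes of at least twofold versus control were scored.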

K562 [6] = assay: Effect on HIST2H2A gene expression in human K562 cells assessed as change in mRNA transcript expression at 10 nM after 48 hrs by DNA microarray analysis relative to control; summary of the method: as §3
K562 [7] = assay: Effect on DIAPH2 gene expression in human K562 cells assessed as change in mRNA transcript expression at 10 nM after 48 hrs by DNA microarray analysis relative to control; summary of the method: as §1
K562 [8] = assay: Effect on ITGB3 gene expression in human K562 cells assessed as change in mRNA transcript expression at 10 nM after 48 hrs by DNA microarray analysis relative to control; summary of the method: as §3
K562 [9] = assay: Effect on HIST1H4B gene expression in human K562 cells assessed as down-regulation of mRNA transcript expression at 10 nM after 48 hrs by DNA microarray analysis relative to control; summary of the method: as §1
K562 [10] = assay: Effect on HIST1H4C gene expression in human K562 cells assessed as down-regulation of mRNA transcript expression at 10 nM after 48 hrs by DNA microarray analysis relative to control; summary of the method: as §1
K562 [11] = assay: Effect on PRF1 gene expression in human K562 cells assessed as change in mRNA transcript expression at 10 nM after 48 hrs by DNA microarray analysis relative to control; summary of the method: as §3
K562 [12] = assay: Effect on TDRG1 gene expression in human K562 cells assessed as change in mRNA transcript expression at 10 nM after 48 hrs by DNA microarray analysis relative to control; summary of the method: as §3
K562 [13] = assay: Effect on FLJ21767 gene expression in human K562 cells assessed as change in mRNA transcript expression at 10 nM after 48 hrs by DNA microarray analysis relative to control; summary of the method: as §1
K562 [14] = assay: Effect on CLGN gene expression in human K562 cells assessed as change in mRNA transcript expression at 10 nM after 48 hrs by DNA microarray analysis relative to control; summary of the method: as §1
K562 [15] = assay: Effect on LGALS12 gene expression in human K562 cells assessed as change in mRNA transcript expression at 10 nM after 48 hrs by DNA microarray analysis relative to control; summary of the method: as §3
K562 [16] = assay: Induction of apoptosis in human K562 cells assessed as early apoptotic cells at 125 nM after 48 hrs by annexin-V FITC and propidium iodide staining-based FACS analysis; summary of the method: as §2
K562 [17] = assay: Effect on TOMM22 gene expression in human K562 cells assessed as change in mRNA transcript expression at 10 nM after 48 hrs by DNA microarray analysis relative to control; summary of the method: as §4
K562 [18] = assay: Effect on HIST1H3B gene expression in human K562 cells assessed as change in mRNA transcript expression at 10 nM after 48 hrs by DNA microarray analysis relative to control; summary of the method: as §1
K562 [19] = assay: Induction of apoptosis in human K562 cells assessed as early apoptotic cells at 250 nM after 48 hrs by annexin-V FITC and propidium iodide staining-based FACS analysis
Summary of the method: (§5)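 Treated K562 cells […] stained with Annexin V-FITC/propidium iodide. Apoptosis was scored by two-dimensional flow cytometry at a core FACS facility.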

K562 [20] = assay: Effect on HIST1H3J gene expression in human K562 cells assessed as change in mRNA transcript expression at 10 nM after 48 hrs by DNA microarray analysis relative to control; summary of the method: as §1
K562 [21] = assay: Induction of apoptosis in human K562 cells assessed as late apoptotic cells at 250 nM after 48 hrs by annexin-V FITC and propidium iodide staining-based FACS analysis; summary of the method: as §5
K562 [22] = assay: Effect on MRPS28 gene expression in human K562 cells assessed as change in mRNA transcript expression at 10 nM after 48 hrs by DNA microarray analysis relative to control; summary of the method: as §3
K562 [23] = assay: Effect on NET1 gene expression in human K562 cells assessed as change in mRNA transcript expression at 10 nM after 48 hrs by DNA microarray analysis relative to control; summary of the method: as §3
K562 [24] = assay: Effect on CD52 gene expression in human K562 cells assessed as change in mRNA transcript expression at 10 nM after 48 hrs by DNA microarray analysis relative to control; summary of the method: as §1
K562 [25] = assay: Effect on RP11-195B gene expression in human K562 cells assessed as change in mRNA transcript expression at 10 nM after 48 hrs by DNA microarray analysis relative to control; summary of the method: as §3
K562 [26] = assay: Effect on SLC7A8 gene expression in human K562 cells assessed as change in mRNA transcript expression at 10 nM after 48 hrs by DNA microarray analysis relative to control; summary of the method: as §3
K562 [27] = assay: Effect on HIST1H4H gene expression in human K562 cells assessed as down-regulation of mRNA transcript expression at 10 nM after 48 hrs by DNA microarray analysis relative to control; summary of the method: as §3
K562 [28] = assay: Effect on TRIB3 gene expression in human K562 cells assessed as change in mRNA transcript expression at 10 nM after 48 hrs by DNA microarray analysis relative to control; summary of the method: as §4
K562 [29] = assay: Effect on SLC4A1 gene expression in human K562 cells assessed as change in mRNA transcript expression at 10 nM after 48 hrs by DNA microarray analysis relative to control; summary of the method: as §3

In the case of `CC(=O)Nc1cn(C)c(C(=O)Nc2cn(C)c(C(=O)NCCC(=O)Nc3cn(C)c(C(=O)NCCCC(=O)Nc4cc(C(=O)Nc5cn(C)c(C(=O)Nc6ccc7[nH]c(C(=O)N8CC(CCl)c9c8cc(O)c8ccccc98)cc7c6)n5)n(C)c4)n3)n2)n1` (centres undefined), the “fold change (FC)” value (K562 [1]) was “>=2”, the Activity (K562 [2]) was 2.07% and the “fold change (FC)” value (K562 [3]) was “>=2”. The “fold change (FC)” value (K562 [4]) was “>=2”, the “fold change (FC)” value (K562 [5]) was “>=2” and the “fold change (FC)” value (K562 [6]) was “>=2”. The “fold change (FC)” value (K562 [7]) was “>=2”, the “fold change (FC)” value (K562 [8]) was “>=2” and the “fold change (FC)” value (K562 [9]) was 3.91. The “fold change (FC)” value (K562 [10]) was 2.86, the “fold change (FC)” value (K562 [11]) was “>=2” and the “fold change (FC)” value (K562 [12]) was “>=2”. For the same molecule, the “fold change (FC)” value (K562 [13]) was “>=2”, the “fold change (FC)” value (K562 [14]) was “>=2” and the “fold change (FC)” value (K562 [15]) was “>=2”. The Activity (K562 [16]) was 8.41%, the “fold change (FC)” value (K562 [17]) was “>=2” and the “fold change (FC)” value (K562 [18]) was “>=2”. The Activity (K562 [19]) was 17.1%, the “fold change (FC)” value (K562 [20]) was “>=2” and the Activity (K562 [21]) was 8.53%. The “fold change (FC)” value (K562 [22]) was “>=2”, the “fold change (FC)” value (K562 [23]) was “>=2” and the “fold change (FC)” value (K562 [24]) was “>=2”. For the same molecule, the “fold change (FC)” value (K562 [25]) was “>=2”, the “fold change (FC)” value (K562 [26]) was “>=2” and the “fold change (FC)” value (K562 [27]) was 2.11. The “fold change (FC)” value (K562 [28]) was “>=2” and the “fold change (FC)” value (K562 [29]) was “>=2”.
